HUVEC inhibit: blocks proliferation of human endothelial cells | HUVEC proliferation, CellTiter-Glo luminescence, 72 h; stronger effect = lower value | viability, % at 10 µM (by protocol) | actives 1.1% (n = 86,000);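 active = viability at or below 30%; inactive = viability above 30%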;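 also: 100% = median luminescence of DMSO-only cell control wells on each plate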
HCT116 PTEN-null: PTEN-deleted cell growth suppression; AID 827; actives 1.2% (n = 140,000); viability, % at 10 µM; HCT116 PTEN-null viability, CellTiter-Glo, 60 h; stronger effect = lower value;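 active = viability at or below a set limit, 4 SD under the median of all tested compounds, cut at about 3.7% in these data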;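 also: PTEN knockout HCT116 line with beta catenin targeted HCT116 as companion control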
H69AR growth 86K: blocks growth of human H69AR lung tumor cells. H69AR lung tumor viability, ATP luminescence, 72 h; stronger effect = lower value. viability, % at 10 µM. actives 6% (n = 85,000). AID 598;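 active = viability at or below 40%; inactive = viability above 40%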;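 also: multidrug resistant small cell line overexpressing MRP-1 efflux transporter; 100% = mean luminescence of untreated control wells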
HCT116 bCat-KO: beta-catenin-lacking colon tumor cell growth suppression | HCT116 beta-catenin knockout viability, CellTiter-Glo, 60 h; stronger effect = lower value | viability, % at 10 µM | actives 1.5% (n = 140,000) | AID 818;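 active = viability at or under a set limit, the compound median less 4 SD, cut at about 6% in these data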;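 also: 0% = Hyamine 1622 control at 20 µM and 100% = untreated cell control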
Fibroblast inh: blocks proliferation of human lung fibroblasts; LL 47 human lung fibroblast viability, ATP luminescence; stronger effect = lower value; viability, % at 10 µM; actives 1.1% (n = 85,000); AID 719;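 active = viability at or below 50% in the single dose screen; inactive = viability above 50%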;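 also: compound exposure lasted 72 h before the ATP readout; 100% = median luminescence of untreated cell-only wells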
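material = human LL 47 lung fibroblast cells | dosing = compounds added from tenfold dosing solution, 0.1% DMSO final | timing = overnight cell rest, 72 h compound treatment at 37 °C | measured by = CellTiter-Glo luminescence measuring cellular ATP | evaluation = % viability versus median cells-only luminescence | control set = cell-only wells, no compound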
An asterisk follows results filed as active; x = not tested or not shown. The full list was thinned out, with hits kept by preference.

SMILES	HUVEC inhibit	HCT116 PTEN-null	H69AR growth 86K	HCT116 bCat-KO	Fibroblast inh
CCC(=O)Nc1sc2c(c1C#N)CC(C)(CC)OC2 (stereo not drawn)	107	72	106	82	102
CC(C)(C)c1ccc(CN2N=Nc3ccccc3S2(=O)=O)cc1	9.6*	71	0.7*	73	17*
CCn1c(SCC(=O)OCC(=O)N2c3ccccc3NC(=O)C2(C)C)nnc1-c1ccco1	82	115	102	101	91
COc1ccc(Cl)cc1N1CCN(CCNC(=O)Nc2ccccc2C)CC1	5.3*	50	19*	55	75
C=CCn1c(SCC(=O)c2[nH]c(C)c(C(C)=O)c2C)nnc1-c1ccncc1	111	78	87	80	108
Clc1ncnc2c1oc1ccccc12	x	9	x	4.1*	x
CCCCNC(=O)c1ccc2c(SCC(=O)O)c3c(nc2c1)CCCC3	x	102	x	79	x
Cc1ccc(/C=N\NC(=O)c2cc([N+](=O)[O-])cc([N+](=O)[O-])c2)o1	x	88	x	92	x
O=C(Nc1ccccc1C(=O)OCC(=O)c1c[nH]c2ccccc12)c1ccco1	x	62	x	72	x
COc1ccc(/C=C/C(=O)Nc2sc3c(c2C(=O)NCc2cccnc2)CCCC3)cc1	x	95	x	87	x
O=C(CSc1nc2ccccc2n1S(=O)(=O)c1ccccc1)N1CCCC1	x	87	x	90	x
COc1nc(Cl)cn(-c2ccc(C)cc2)c1=O	x	101	x	92	x
Nc1c(Cl)ncnc1N/N=C/c1ccccn1	x	3.4*	x	2.5*	x
CC1CCCC(NC(=S)NC(=O)c2ccccc2Br)C1C (stereo not drawn)	x	65	x	60	x
COc1cc(/C=C(\C#N)c2nc3ccccc3[nH]2)cc(Br)c1OCc1ccc(F)cc1	x	2.1*	x	2.1*	x
CCOc1ccccc1NC(=O)c1ccc(Cl)c(NC(=O)CC(c2ccccc2)c2ccccc2)c1	x	69	x	86	x
CCCC(=O)Nc1ccc2c(c1)nc(CN1CCCC1)n2C	98	108	98	97	100
Cc1cccc(NC(=S)N/N=C/c2ccc([N+](=O)[O-])s2)c1	x	0.8*	x	1.0*	x
COc1ccccc1CC(NC(C)=O)C(=O)NC1CCN(C(=O)c2ccc([N+](=O)[O-])cc2)CC1 (stereo not drawn)	x	97	x	91	x
CCN1C(=O)/C(=C2\SC(=S)N(CCCOC)C2=O)c2ccccc21	68	78	31*	68	98
Clc1ccc(-n2ncc3c(N4CCCCCC4)ncnc32)cc1	87	98	79	91	103
O=C1c2cccc3c([N+](=O)[O-])ccc(c23)C(=O)N1c1nccs1	2.0*	1.5*	0.8*	1.5*	23*
Cn1c(C(=O)NCCCN2CCc3ccccc3C2)cc2c(=O)n(C)c3ccccc3c21	52	53	35*	46	67
COc1ccc(CN(C(=O)CSc2nnc(-c3c[nH]c4ccccc34)o2)c2ccc(F)cc2)cc1OC	18*	5	11*	6	51
COc1cc(Cc2ccc(N)c(OC)c2)ccc1N	x	94	x	91	x
SMILES	HUVEC inhibit	HCT116 PTEN-null	H69AR growth 86K	HCT116 bCat-KO	Fibroblast inh
COc1cc2c(cc1NC(=S)Nc1cccc3ccccc13)oc1ccccc12	x	70	x	74	x
Oc1ccc(-c2csc(-c3ccccc3)n2)cc1O	29*	84	20*	83	72
COCC(=O)NNS(=O)(=O)c1ccccc1[N+](=O)[O-]	x	99	x	96	x
COc1cccc(C2=NOC(C(=O)NCc3ccco3)C2)c1 (stereo not drawn)	73	50	36*	61	95
C[C@H]1CC[C@H]2C(=O)N[C@H](Cc3ccccc3)C(=O)N2[C@@H]1c1ccccc1	x	95	x	100	x
CCCCCCCCCCCCCCCC[n+]1cccc2ccccc21	x	1.7*	x	1.4*	x
Cc1ccc(C)c(S(=O)(=O)NCc2ccc(C(=O)N3CCC(Cc4ccccc4)CC3)cc2)c1	60	63	36*	82	99
Cc1cccc(-c2cc3c(nn2)-c2ccccc2C3=O)c1	59	30	19*	36	84
COc1ccc(NS(=O)(=O)c2ccc(NS(=O)(=O)c3ccc(SC)cc3)cc2)c(OC)c1	85	x	55	90	101
O=c1cc(CO)oc(C(Nc2ccccn2)c2cccc(F)c2)c1O (stereo not drawn)	102	113	91	102	97
COc1ccc(OC)c(Nc2nc(-c3sc(NC(=O)C(C)(C)C)nc3C)cs2)c1	x	62	x	82	x
CCOC(=O)/C(=C\c1cccc(O)c1)c1nc2sc(C)c(C)c2c(=O)[nH]1	x	52	x	58	x
COC(=O)c1c[nH]n2c(=O)cc(CCl)nc12	x	101	x	97	x
O=C1c2[nH]nc(-c3ccccc3O)c2C(c2ccccc2F)N1Cc1ccco1 (stereo not drawn)	53	28	4.5*	43	77
COc1cc2cc(/C=C/C(=O)c3ccco3)c(Cl)nc2cc1OC	68	8	7.9*	18	86
O=C(NC1CCCCC1)N1CCN(c2ncccn2)CC1	96	109	98	97	100
CSc1nnc2c3cc(F)ccc3n(Cc3ccccc3)c2n1	56	x	33*	x	81
Cc1ccc(-c2csc(N(C)C(=O)c3c(C)nn(-c4ccccc4)c3Cl)n2)cc1	x	67	x	71	x
CC1CCN(CC(=O)N2c3ccccc3CCc3ccccc32)CC1	x	0.8*	x	0.8*	x
CCCCn1c(N)nc2ccccc21	93	82	89	73	102
CCOC(=O)CN1C(=O)C(O)(CC(=O)c2cccc(OC)c2)c2ccccc21 (stereo not drawn)	101	56	28*	49	95
CCCCOc1ccc(C2C(C(=O)c3ccc(C)o3)=C(O)C(=O)N2CC2CCCO2)cc1 (stereo not drawn)	x	94	x	91	x
CCC1(C)Cc2c(sc3nnn(Cc4ccccc4Cl)c(=O)c23)CO1 (stereo not drawn)	x	76	x	60	x
CSc1nn(-c2ccc(C(=O)OCC(=O)NC(=O)NC(C)C)cc2)c(=S)s1	x	102	x	93	x
C=CCn1c(=N)n(CC(=O)c2ccc(Br)s2)c2ccccc21	x	46	x	46	x
Cc1csc(SCC(=O)NCCc2ccc(Cl)cc2Cl)n1	x	91	x	95	x
N#C/C(=C\Nc1ccc2c(c1)OCCO2)c1nc2ccccc2[nH]1	74	77	19*	80	104
CCOc1cc(/C=C2/C(=N)N3C=CSC3=NC2=O)ccc1OCCCOc1ccccc1C	18*	93	6.5*	91	32*
O=C(CSc1nc2ccccc2[nH]1)N1CCN(S(=O)(=O)c2ccc(Cl)cc2)CC1	95	75	86	82	117
CCOC(=O)C1=NN(C(C)=O)C2(CC(=O)N(c3cccc(C)c3)C2=O)C1 (stereo not drawn)	x	102	x	94	x

Source: PubChem
